Assay outcomes (PubChem BioAssay)
bCat nuc transl: modulators of beta-catenin nuclear translocation | HeLa beta-catenin nuclear translocation, immunofluorescence imaging | nuclear translocation activity, % at 5 µM | 190,000 tested, 0.3% active | AID 1665;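 active means nuclear translocation activity above 50% at 5 µM, with a well cell count of 50 or more; inconclusive means wells under 50 cells across six images, flagged as toxic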;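 further: per-cell ratio of nuclear to cytoplasmic median beta-catenin stain intensity; plate controls were DMSO negative control for no effect and GSK-3 inhibitor IX positive control for full effect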
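Assay system: human HeLa cells, native beta-catenin; doses: 5 µM primary, 0.02–20 µM confirmation; incubation: compound treatment 24 h, 37°C, 5% CO2; technique: fluorescence imaging of beta-catenin antibody stain plus DAPI; measure: % activation, nuclear-to-cytoplasmic median beta-catenin signal ratio per cell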
Lmaj promast: inhibitors of Leishmania major promastigote growth; 200,000 tested, 9% active; Leishmania major promastigotes, resazurin fluorescence viability; inhibition, % at 10 µM; in the data active means inhibition above about 50%;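 further: promastigotes grown with compound for 44 hours at 28 °C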
MT stabilize HCS: microtubule stabilization, imaging screen; HeLa tubulin immunostaining HCS, 24 h; share of cells brighter than vehicle mean+2SD; % tubulin-high responders, % at 10 µM; 200,000 tested, 0.83% active; AID 2205;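 active means plate Z-score above 3 for both tubulin-high and condensed-nucleus cell shares, with cell loss under 80%, at 10 µM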;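 further: anti alpha tubulin signal scored within the nucleus-defined area of each cell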
Dynein cargo inh: dynein cargo transport inhibition | 3617.4 mouse cells, GR-EGFP nuclear translocation imaging; test concentration mostly 20 µM; stimulated with dexamethasone, 1 µM; hits give low values | AID 1381 | z-score, hits read low | 220,000 tested, 0.47% active;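 active means plate z-score of nuclear minus cytoplasmic receptor signal below a set negative limit, without overly bright fluorescence or cell loss, cut at about -3.5 in these data, passing the limit was not always enough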;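 further: z-score of nuclear minus cytoplasmic ring GR-EGFP intensity difference per well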
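Also added: dexamethasone, 1.0 µM final. Medium: tet-free, stripped-serum medium. Detection: fixed, Hoechst-stained cells imaged at 10x for EGFP. Read-out: nuclear-to-cytoplasmic GR-EGFP distribution per well. Times: induction 48 h, compound 1 h, agonist 30 min.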
HSV replic up: HSV replication enhancement | HSV replication augmentation in cells, fold increase | maximum fold increase | 220,000 tested, 0.005% active; in the data active means maximum fold increase above about 1.5; inconclusive means no clear call, values can overlap the other calls; tested in PC3 cells
The depositor's hits bear a star; i = inactive; ? = inconclusive; . = not tested or not shown. Rows were chosen to be rich in hits. Some 8.9% of all compounds tested hit in one or more screens of this group.

SMILES	bCat nuc transl	Lmaj promast	MT stabilize HCS	Dynein cargo inh	HSV replic up
Cc1ccc(CNc2nc3c([nH]2)c(=O)n(C)c(=O)n3C)cc1	2.9	4.3	1.9	0.108	i
O=C1C2C3C=CC(C3)C2C(=O)N1c1ccccc1OS(=O)(=O)c1ccccc1 (centres undefined)	-1.0	62.9*	2.5	-0.291	i
CCCCOc1ccc(CSCCNC(=S)Nc2ccccc2)cc1	-2.8	25.2	3.1	-0.748	i
O=C(NCCCN1CCc2ccccc2C1)Nc1ccc(Cl)cc1	0.3	78.4*	4.9	-0.532	i
Cc1ccccc1-c1nc(CN2CCC(C(=O)NCCCN3CC(C)CC(C)C3)CC2)c(C)o1 (centres undefined)	-3.3	76.2*	3.2	-0.471	i
COc1ccc(N2CCN(C(c3cc4cc(C)ccc4[nH]c3=O)c3nnnn3Cc3ccccc3)CC2)cc1 (centres undefined)	.	99.1*	1.5	-0.113	i
O=C(N/C=C/c1ccc(Cl)cc1)NCc1ccc(Cl)cc1	-0.8	60.0*	1.9	0.845	i
N#C/C(=C\c1ccc([N+](=O)[O-])cc1)C(=O)NCCCn1ccnc1	-1.8	.	.	0.283	i
C(=N\N1CCN(Cc2ccccc2)CC1)/c1ccc(-c2ccccc2)cc1	-1.7	13.3	2.5	-0.379	i
CCN(c1cccc(C)c1)c1ncnc2nc[nH]c12	0.0	6.8	1.8	0.255	i
COc1ccccc1C(=O)N/C(=C\c1ccc(Br)cc1)C(=O)NCC(=O)O	-0.5	56.8*	2.2	-0.175	i
O=C(/C=C/c1ccccc1)N1c2ccccc2Sc2ccc(C(F)(F)F)cc21	0.0	97.5*	2.8	1.95	i
Cc1cc(C(=O)CSc2nnnn2-c2ccc(O)cc2)c(C)n1Cc1ccc2c(c1)OCO2	1.3	16.9	1.5	-0.529	i
Cc1ccc(O)c(NC(=S)NC(=O)/C=C/c2ccco2)c1	-0.5	-3.8	30.8	-0.839	i
CCC(C)NS(=O)(=O)c1ccc(OCC(=O)NCc2ccc(OC)cc2)cc1 (centres undefined)	-0.7	7.0	3.3	0.239	i
c1ccc2c(c1)CCN(C1=Nc3cccc4cccc1c34)C2	3.1	69.0*	34.0	0.535	i
CSCCOC(=O)c1[nH]c2c(c1C)C(=O)CC(c1ccco1)C2 (centres undefined)	92.4*	5.7	7.9	-0.452	i
CCCCCCNCc1cccc(Br)c1	1.4	53.6*	2.2	0.384	i
Cn1c(C(=O)OC(C(=O)NC2CCCCC2)c2cccnc2)cc2sccc21 (centres undefined)	-7.9	96.6*	3.6	0.708	i
Cc1cccc(-c2cc3nc(-c4ccccc4)cc(N4CCC5(CC4)OCCO5)n3n2)c1	-0.7	47.2	3.2	-0.0741	i
Cc1ccc(C)c(N(CC(=O)Nc2cc(Cl)ccc2Oc2ccccc2)S(C)(=O)=O)c1	.	51.5*	3.1	-1.71	i
COc1ccc(C(=O)OCC(=O)c2c(N)n(C)c(=O)n(C)c2=O)cc1OC	-1.2	10.2	6.3	0.252	i
CCC(=O)Nc1ccc(OC)cc1OC	0.1	-4.5	4.0	0.534	i
Cc1ccc(-c2cc(C(F)F)n3ncc(C(=O)N4CCc5ccccc54)c3n2)cc1	5.6	17.6	11.3*	0.912	i
O=C(c1ccc(F)cc1Cl)N(c1ccccn1)C1CCCCC1	-0.7	31.4	2.3	1.69	i
SMILES	bCat nuc transl	Lmaj promast	MT stabilize HCS	Dynein cargo inh	HSV replic up
O=C1CC(N2CCN(c3ccc(O)cc3)CC2)C(=O)N1Cc1cccs1 (centres undefined)	-0.3	16.4	2.0	-1.43	i
CN(C)/N=C1\CCS(=O)(=O)c2sccc21	-0.1	-5.2	1.6	-0.768	i
Cc1ccc(NC(=O)/C=C/c2ccc(Cl)cc2)nc1	7.3	45.3	20.6*	-0.462	i
Cc1[nH]nc(-c2ccc(OCc3cnn(-c4ccccc4)c3)c(C)c2O)c1Oc1ccccc1	0.5	4.9	2.6	-0.345	i
Cc1c(N=C2Nc3cccc4cccc2c34)c(=O)n(-c2ccccc2)n1C	-0.4	0.9	5.8	1.53	i
O=C(O)C1CCCCC1C(=O)Nc1cnn(Cc2ccccc2)c1 (centres undefined)	.	-5.6	4.0	-0.0967	i
O=C(c1ccccc1)N1CCN(CC(O)COC2CCCCC2)CC1 (centres undefined)	-1.2	-2.8	6.0	0.579	i
CN(C)C/C(Cl)=C(\Cl)c1ccccc1	-2.8	1.1	3.9	-1.28	i
CCOC(=O)N1CCC(c2cc(=O)n3[nH]c(C)c(-c4ccc(F)cc4)c3n2)CC1	-0.8	7.9	6.2	1.17	.
Cc1ccc(N(C(=O)c2ccc(S(=O)(=O)N3CCOCC3)cc2)C2C=CS(=O)(=O)C2)cc1C (centres undefined)	0.6	-5.1	2.0	0.145	i
COC(=O)CN(c1nc(C)c(Br)c(OC)n1)S(=O)(=O)c1ccc(C)cc1	0.3	87.9*	3.2	0.0878	i
CCn1ncc([N+](=O)[O-])c1C(=O)Nc1cc(C)on1	-1.3	92.4*	2.3	1.18	i
CC(C)c1nc(NCc2ccccc2)c(C#N)c2c1CCCC2	-0.3	1.6	2.0	-0.0373	i
CCCCCOP(=O)(OCCCCC)C1(NS(=O)(=O)c2ccccc2)C=CC(=O)c2ccccc21 (centres undefined)	2.7	99.7*	2.9	-0.171	i
COc1cccc(CN(C)C(=O)c2cccc(OC3CCN(C4CCCC4)CC3)c2)c1	-1.4	63.5*	1.7	-0.79	i
CCC(C)C(=O)Nc1ccc(OC)cc1[N+](=O)[O-] (centres undefined)	.	53.4*	3.0	0.603	i
Cc1ccccc1NC(=O)CN1C(=O)S/C(=C\c2cccn2-c2cccc(C(=O)O)c2)C1=O	1.9	-9.5	4.4	2.25	i
O=C(Nc1ccc(C2=NCCN2)cc1)c1ccc(C(=O)Nc2ccc(C3=NCCN3)cc2)c([N+](=O)[O-])c1	0.0	.	.	-0.251	i
COc1ccccc1NC(=O)N(Cc1ccco1)Cc1cc2ccc(C)c(C)c2[nH]c1=O	121.8*	10.1	57.1	3.73	i
O=c1[nH]c(-c2ccccc2)cs1	-1.8	-2.3	6.6	1.44	i
CC1CN(Cc2cn(C)nc2-c2ccc(Oc3ccccc3)cc2)CCN1C (centres undefined)	-0.2	49.4	6.8	1.75	i
Cc1ccc(NC2=NCC(Cc3ccc(Br)cc3)S2)cc1 (centres undefined)	-2.4	29.8	8.3	0.633	i
CCS(=O)(=O)NCC(c1cccnc1)N1CCN(c2ccccc2OC)CC1 (centres undefined)	-1.1	23.5	1.7	-0.602	i
CCOc1ccc2nc(SCC(=O)Nc3ccc4c(c3)OCCO4)[nH]c2c1	-3.3	96.8*	4.7	0.811	i
c1cncc(-c2nc(NCCCN3CCOCC3)c3c4c(sc3n2)CCC4)c1	0.0	67.9*	3.9	0.106	i
CCN(Cc1ccncc1)Cc1cn(C)nc1-c1ccc(Oc2ccccc2)cc1	-3.0	96.3*	2.3	-0.841	i
COCCCNC(=S)Nc1ccc(N2CCCCC2)cc1	.	-0.2	3.0	0.689	i
CCOc1ccc2oc(C(=O)NC(C)(C)CC)c(C)c2c1	-1.7	-3.5	2.4	0.0514	i
